Results pooled from the literature.
Effect on: cell growth or viability

SMILES | cell line | technique | concentration | time | endpoint | result
C[C@H](Nc1ccc2c(c1)OCCn1cc(N3C(=O)OC[C@H]3C(F)F)nc1-2)C(N)=O | BFTC-909 | ATP luminescence | – | 5 days | EC50 | 342 nM
Cc1nc(Nc2ncc(C(=O)Nc3c(C)cccc3Cl)s2)cc(N2CC[C@H](O)C2)n1 | KU812 | ATP luminescence | 10 µM | 72 h | inhibition | 97%
CCCn1cnc2ccc(-c3ccc(NC(=O)CC4CCC4)nc3)cc2c1=O | HCC827 | CCK-8 | – | 72 h | IC50 | 1210 nM
CN(C)CCNC(=O)c1ccc(-c2nc3ccc4[nH]ncc4c3c3c2CCCC3)cc1 | HCC827 | – | – | 72 h | GI50 | 1040 nM
CCCCn1cnc2ccc(-c3ccc(NC(=O)Nc4ccc(C(F)(F)F)cc4)nc3)cc2c1=O | HCC827 | CCK-8 | – | 72 h | IC50 | > 10000 nM
CN(C)CCNC(=O)c1ccc(-c2nc3ccc4[nH]ncc4c3c3c2CCCCC3)c(F)c1 | HCC827 | – | – | 72 h | GI50 | 985 nM
Cc1nc(NC(=O)N2CCC[C@H]2C(N)=O)sc1-c1ccnc(C(C)(C)C(F)(F)F)c1 | BFTC-909 | ATP luminescence | – | 5 days | EC50 | 5560 nM
CN(C)CCNC(=O)c1ccc(-c2nc3ccc4[nH]ncc4c3c3c2CCCCC3)cc1 | HCC827 | – | – | 72 h | GI50 | 3040 nM
CCCCn1cnc2ccc(-c3ccc(NC(=O)NCCC)nc3)cc2c1=O | HCC827 | CCK-8 | – | 72 h | IC50 | > 10000 nM
